MC4R barr agon – MC4R agonists recruiting beta-arrestin, primary screen, cell-based, luminescence, agonist arm of biased-ligand search; U2OS MC4R beta-arrestin complementation; percent of melanotan II response, DMSO zero; activation, % at 8.9 µM; 0.98% of 360,000 active;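 active = activation above a per-plate cutoff, the mean activation of sample wells on that plate plus 3 SD, cut at about 8% in these data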
MC4R antag cAMP – MC4R antagonists of cAMP signaling, primary screen, cell-based, TR-FRET, antagonist arm of biased-ligand search | inhibition, % at 6.5 µM | MC4R-expressing cells, MTII-stimulated cAMP, LANCE TR-FRET | Melanocortin receptor 4 (Homo sapiens), P32245 | 0.48% of 360,000 active;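 active = inhibition above its plate's cutoff, the mean of tested wells on that plate plus 3 SD, cut at about 29% in these data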;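 also: 0% = Melanotan II alone and 100% = Melanotan II plus saturating MCL0020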
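Material – human MC4R-expressing U2OS cells · Repeats – no replicates · Detection – TR-FRET with Eu-cAMP and labeled anti-cAMP, 671 nm · Times – compound 30 min, challenge 1 h, detection 1 h · Compound – single nominal compound dose of 6.5 µM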
AI-2 QS modul – Vibrio harveyi AI-2 quorum sensing modulators, primary screen, JMH597 strain, luminescence/OD600 ratio; Vibrio harveyi JMH597 AI-2 luminescence/OD600 ratio, 9 h; stronger effect = lower value; strain lacks LuxN and CqsS sensors; 0 = neutral-control median; activity change, % at 7.5 µM; 0.4% of 300,000 active; in the data active = activity change below about -75%, passing the limit was not always enough;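 also: luminescence divided by OD600 gain over 9 h not by final OD600 alone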
NTR1 agonist – agonists of human NTR1, primary screen, imaging, U2OS cells, beta-arrestin-GFP, high content; NTR1-U2OS beta-arrestin-GFP spot imaging, agonist mode; activation, % at 20 µM; 0.17% of 330,000 active;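 active = activation at or above 40% of the spot to cytoplasm intensity ratio, with at least 20 cells analyzed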;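 also: 0% = DMSO without peptide and 100% = 100 nM NTR1 peptide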
Target sequence (P30989 whole entry, looked up): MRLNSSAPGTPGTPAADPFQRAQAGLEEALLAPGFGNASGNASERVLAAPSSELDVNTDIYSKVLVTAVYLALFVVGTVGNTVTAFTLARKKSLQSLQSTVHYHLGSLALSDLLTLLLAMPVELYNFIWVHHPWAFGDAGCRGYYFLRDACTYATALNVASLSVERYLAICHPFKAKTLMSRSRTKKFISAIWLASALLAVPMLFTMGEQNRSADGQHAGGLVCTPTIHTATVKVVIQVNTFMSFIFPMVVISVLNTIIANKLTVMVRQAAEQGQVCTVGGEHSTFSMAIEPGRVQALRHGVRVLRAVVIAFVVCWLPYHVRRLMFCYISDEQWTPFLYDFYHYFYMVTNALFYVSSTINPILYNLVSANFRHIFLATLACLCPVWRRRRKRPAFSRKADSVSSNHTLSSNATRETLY
U2OS cAMP counter – nonselective cAMP signaling inhibitors, parental cells, counter-screen for MC4R biased antagonist project, cell-based, TR-FRET, U2OS, forskolin, triplicate; 26% of 1,600 active; shares compounds with MC4R antag cAMP; LANCE TR-FRET; inhibition, % at 6.5 µM;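 active = mean inhibition over triplicates above the low-control well mean plus 3 SD, set per campaign, cut at about 13% in these data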;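 also: signal is single emission at 671 nm which falls as cellular cAMP rises; 0% = forskolin-stimulated wells and 100% = buffer without forskolin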
MC4R antag conf – MC4R cAMP antagonists, retest, confirmation, cell-based, TR-FRET | shares compounds with MC4R antag cAMP | MC4R-expressing cells, MTII-stimulated cAMP | inhibition, % at 6.5 µM | 27% of 1,600 active | AID 602195, 2012; in the data active = inhibition above about 29%;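 also: 0% = agonist stimulated wells alone and 100% = agonist stimulated wells plus saturating reference antagonist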
* = called active by the depositor; . = not tested or not shown. Compounds with a hit are over-represented: about 1.8% of the library has one in this group of screens.

SMILES	MC4R barr agon	MC4R antag cAMP	AI-2 QS modul	NTR1 agonist	U2OS cAMP counter	MC4R antag conf
COCCN(CC(=O)Nc1cccc(C)c1C)C(=O)c1ccc(S(=O)(=O)N2CCOCC2)cc1	-0.7	9.3	.	1.9	.	.
COc1ccc(C(=O)OCn2nnc3ccccc3c2=O)cc1OC	0.0	0.2	25.4	-1.3	.	.
Cc1ccc(C(=O)N/N=C/c2ccc([N+](=O)[O-])s2)cc1	2.6	-16.1	50.6	0.6	.	.
Cc1nc(Cl)nc(N(C)c2ccccc2)c1[N+](=O)[O-]	-3.6	35.6*	18.8	3.5	21.6*	6.2
CC(c1ccccc1)n1c(SCC(=O)N2CC(=O)Nc3ccccc32)nc2ccccc2c1=O (stereo not given)	-0.8	32.7*	23.9	4.8	0.0	17.6
C=CC(=O)N1C/C(=C/c2ccc(F)cc2)C(=O)/C(=C\c2ccc(F)cc2)C1	-4.6	40.1*	.	.	28.1*	22.4
N#CCCN(C(=O)COC(=O)c1ccc(S(=O)(=O)N2CCCC2)cc1)c1cccc(Cl)c1	-0.9	5.7	.	-0.5	.	.
COc1ccc(/C=C2\C(=O)N(c3c(Cl)cc(Cl)cc3Cl)N=C2NC(=O)c2cccc([N+](=O)[O-])c2)cc1	-0.7	31.6*	.	.	-1.2	7.1
COc1cc(/C=N/Nc2nc(Nc3ccc(C)cc3)nc(-n3nc(C)cc3C)n2)cc(OC)c1OC	4.2	28.9*	28.8	11.3	7.2	30.5*
CN(NS(=O)(=O)c1ccc(Br)cc1)c1nc(C(F)(F)F)nc2ccccc12	0.2	31.6*	25.8	3.0	1.4	-1.5
CCOc1ccc(CCNC(=O)CN2C(=O)COc3ccc(S(=O)(=O)N4CCOCC4)cc32)cc1	-1.7	10.9	8.2	0.8	.	.
CCN(c1ccccc1)S(=O)(=O)c1ccc(OC)c(NC(=O)CNC)c1	-0.1	1.1	9.4	0.5	.	.
COCCCNC(=O)CNC(=O)c1nn(-c2ccc(OC)c(Cl)c2)c(=O)c2ccccc12	-1.8	0.1	10.1	0.9	.	.
CCn1c(=O)c2ccccc2n2c(SCC(N)=O)nnc12	-1.7	0.3	21.2	-0.2	.	.
CCN(CC)S(=O)(=O)c1cccc(C(=O)OCC(=O)c2ccc3c(c2)NC(=O)CO3)c1	0.8	5.8	16.8	3.3	.	.
O=C(CC(Nc1ccccc1)C(=O)O)c1ccccc1 (stereo not given)	-1.4	0.6	15.0	-1.8	.	.
CCCCOC(=O)NS(=O)(=O)c1sc(CC(C)C)cc1-c1ccc(Cn2c(CC)nc3c(C)cc(C)nc32)cc1	.	.	.	14.3	.	.
Cc1ccc(C)c(NC(=O)CCC(=O)N/N=C/c2cc([N+](=O)[O-])ccc2O)c1	0.6	2.8	403.5	0.0	.	.
CCc1nnc(NS(=O)(=O)c2ccc(N/C=C\C(=O)c3cccc(OC)c3)cc2)s1	-2.0	33.8*	32.3	-0.2	1.7	9.1
Cc1ccc(Cn2c(SCC(=O)N3CC(=O)Nc4ccccc43)nc3ccccc3c2=O)cc1	-0.5	29.2*	13.4	3.8	-0.6	-4.7
CN(C)CCNC(=O)C1CCN(S(=O)(=O)c2ccc3ccccc3c2)CC1	-1.7	1.4	-11.9	-0.8	.	.
Cc1cccc2nc(C(=O)Nc3cccc(C(=O)NC4CC4)c3)cn12	-2.4	-1.7	.	4.6	.	.
O=C(COC(=O)c1ccc2c(=O)n3c(nc2c1)CCC3)Nc1ccc(OC(F)F)cc1	-3.2	29.8*	21.4	-0.8	4.7	17.2
O=c1[nH]c2ccccc2c(O)c1-c1ccccc1	0.8	10.0	15.2	-0.4	.	.
CC/C(Cc1ccccc1)=N/NC(=O)CNC(=O)c1ccc(Cl)cc1Cl	-5.0	-1.7	16.4	0.8	.	.
CC(C)(C)OC(=O)C[C@@H]1C/C=C\C[C@@H](CC(=O)N[C@@H](CO)Cc2ccccc2)C(=O)NC[C@@H](c2ccccc2)OC1=O	-0.7	12.4	.	1.4	.	.
CCOc1ccccc1NC(=O)c1cc(C(=O)c2cc(OC)ccc2O)coc1=N	-2.5	32.7*	14.6	-0.8	3.7	5.0
